Source: ChEMBL document CHEMBL3124881, “New perspectives on the synthesis and antichagasic activity of 3-alkoxy-1-alkyl-5-nitroindazoles” (Eur J Med Chem, 2014)
pIC50: −log10 of the molar value. The source made the active and inactive calls. The calls are words filed in the database; no cut-off is given here.

Assays:
[1] = test system: Trypanosoma cruzi; assay: Antitrypanosomal activity against Trypanosoma cruzi (IRHOD/CO/2008/SN3) epimastigotes assessed as change in L-lactate level at IC25 after 96 hrs by [1H]-NMR spectroscopic analysis relative to control; format: functional
How it was run: (§1)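 Epimastigote cultures started at 5 × 10⁵ cells/mL and given IC25 concentrations, with untreated control cultures. After 96 h at 28 °C, cells spun at 400 g for 10 min. Excreted metabolites in the supernatant identified by ¹H NMR chemical shifts.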

[2] = test system: Trypanosoma cruzi; assay: Antitrypanosomal activity against Trypanosoma cruzi (IRHOD/CO/2008/SN3) infected in African green monkey Vero cells assessed as reduction in number of amastigotes at IC25 treated for 12 hrs followed by compound-washout measured after 10 days by microscopic analysis relative to control; format: functional
How it was run: (§2)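 Vero cells grown 2 days, then infected with metacyclic forms at 10:1. Drugs at IC25 added immediately after infection for 12 h at 37 °C, 5% CO2, then removed by washing. Cultures grown 10 days with medium renewed every 48 h. Methanol-fixed, Giemsa-stained preparations: % infected cells and amastigotes per infected cell over 200 host cells; trypomastigotes counted in the medium. Means of three experiments.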

[3] = test system: Trypanosoma cruzi; assay: Antitrypanosomal activity against Trypanosoma cruzi (IRHOD/CO/2008/SN3) epimastigotes assessed as damaged glycosomes at IC25 after 96 hrs by transmission electron microscopic analysis; format: functional, organism-based
[4] = test system: Mus musculus; assay: Toxicity in BALB/c mouse assessed as mortality at 1 mg/kg/day, ip; format: organism-based; set-up: route intraperitoneal; settings: in vivo
How it was run: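 Female BALB/c mice (6-8 weeks, 20-25 g), groups of three, infected ip with 1 × 10⁵ T. cruzi SN3 metacyclic forms. Dosing ip at 1 mg/kg/day for five consecutive days (days 5-10 post-infection). Controls were uninfected, infected-untreated and uninfected-treated groups. Mice followed to day 120 post-infection, with deaths recorded.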

[5] = test system: Trypanosoma cruzi; assay: Antitrypanosomal activity against Trypanosoma cruzi (IRHOD/CO/2008/SN3) epimastigotes assessed as change in L-alanine level at IC25 after 96 hrs by [1H]-NMR spectroscopic analysis relative to control; format: functional; how it was run: as §1
[6] = test system: Trypanosoma cruzi; assay: Antitrypanosomal activity against Trypanosoma cruzi (IRHOD/CO/2008/SN3) infected in African green monkey Vero cells assessed as reduction in number of trypomastigotes at IC25 treated for 12 hrs followed by compound-washout measured after 10 days by microscopic analysis relative to control; format: functional; how it was run: as §2
[7] = test system: Trypanosoma cruzi; assay: Antitrypanosomal activity against Trypanosoma cruzi (IRHOD/CO/2008/SN3) trypomastigotes infected in Balb/c albino mouse after 24 hrs by Neubauer chamber counting analysis; format: functional, organism-based
How it was run: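 Blood taken at the day-7 parasitemia peak from BALB/c mice infected with SN3. Diluted with uninfected murine blood to 4 × 10⁶ trypomastigotes/mL, then 1:2 in RPMI 1640 (2 × 10⁶/mL). Drugs (DMSO stocks) at 100, 50, 25, 10 and 1; incubated 24 h at 4–8 °C. Neubauer chamber counts; IC50 by linear regression; three repeats.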

[8] = test system: Trypanosoma cruzi; assay: Antitrypanosomal activity against Trypanosoma cruzi (IRHOD/CO/2008/SN3) epimastigotes assessed as large vacuolization with lipidic type vacuoles occupying cytoplasm at IC25 after 96 hrs by transmission electron microscopic analysis; format: functional, organism-based
[9] = test system: Trypanosoma cruzi; assay: Antitrypanosomal activity against Trypanosoma cruzi (IRHOD/CO/2008/SN3) epimastigotes assessed as damaged mitochondria at IC25 after 96 hrs by transmission electron microscopic analysis; format: functional, organism-based
[10] = test system: Trypanosoma cruzi; assay: Antitrypanosomal activity against Trypanosoma cruzi (IRHOD/CO/2008/SN3) infected in BALB/c mouse assessed as reduction in parasitemia at 1 mg/kg/day, ip treated from day 5 to day 10 post-infection measured on day 14 post-infection; format: functional, organism-based
How it was run: (§3)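 Female BALB/c mice (groups of three) infected ip with 1 × 10⁵ metacyclic forms. Given 1 mg/kg/day ip for five days (days 5–10 post-infection); infected untreated controls included. Mandibular-vein blood (5 µL) diluted 1:15 in citrate/lysis buffer, with trypomastigotes/mL counted every 3–4 days. Mean values reported.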

[11] = Selectivity index, ratio of IC50 for African green monkey Vero cells to IC50 for Trypanosoma cruzi (IRHOD/CO/2008/SN3) trypomastigotes; format: toxicity, cell-based; settings: read-out: Ratio IC50
How it was run: (§4)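 SI calculated as IC50 on Vero cells divided by IC50 on the corresponding parasite form (epimastigote, amastigote or trypomastigote).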

[12] = test system: Trypanosoma cruzi; assay: Antitrypanosomal activity against Trypanosoma cruzi (IRHOD/CO/2008/SN3) epimastigotes assessed as change in succinate level at IC25 after 96 hrs by [1H]-NMR spectroscopic analysis relative to control; format: functional; how it was run: as §1
[13] = Selectivity index, ratio of IC50 for African green monkey Vero cells to IC50 for Trypanosoma cruzi (IRHOD/CO/2008/SN3) epimastigotes; format: toxicity, cell-based; settings: read-out: Ratio IC50; how it was run: as §4
[14] = test system: Trypanosoma cruzi; assay: Antitrypanosomal activity against Trypanosoma cruzi (IRHOD/CO/2008/SN3) epimastigotes assessed as change in acetate level at IC25 after 96 hrs by [1H]-NMR spectroscopic analysis; format: functional, organism-based; how it was run: as §1
[15] = test system: Trypanosoma cruzi; assay: Antitrypanosomal activity against Trypanosoma cruzi (IRHOD/CO/2008/SN3) amastigotes infected in African green monkey Vero cells after 72 hrs by Giemsa staining-based microscopic analysis; format: functional, organism-based
How it was run: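 SN3 strain. Vero cells in RPMI with 10% inactivated FBS at 37 °C, 5% CO2, seeded at 1 × 10⁴ cells/well on coverslips and grown 2 days. Infected with metacyclic forms at 10:1 for 24 h, then washed. Drugs at 100, 50, 25, 10 and 1 for 72 h. Methanol fixation, Giemsa stain, amastigotes counted over 200 host cells. IC50 by linear regression; mean of four experiments.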

[16] = test system: Trypanosoma cruzi; assay: Antitrypanosomal activity against Trypanosoma cruzi (IRHOD/CO/2008/SN3) epimastigotes assessed as change in ethanol level at IC25 after 96 hrs by [1H]-NMR spectroscopic analysis relative to control; format: functional; how it was run: as §1
[17] = Selectivity index, ratio of IC50 for African green monkey Vero cells to IC50 for Trypanosoma cruzi (IRHOD/CO/2008/SN3) amastigotes; format: toxicity, cell-based; settings: read-out: Ratio IC50; how it was run: as §4
[18] = test system: Trypanosoma cruzi; assay: Antitrypanosomal activity against Trypanosoma cruzi (IRHOD/CO/2008/SN3) epimastigotes assessed as parasite death at IC25 after 96 hrs by transmission electron microscopic analysis; format: functional, organism-based
[19] = test system: Vero; assay: Cytotoxicity against African green monkey Vero cells assessed as cell viability after 72 hrs by propidium iodide staining-based flow cytometric analysis; settings: Chlorocebus sabaeus
How it was run: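 Vero cells in RPMI with 10% inactivated FBS at 37 °C, 5% CO2, treated 72 h across 1–100. Stained with propidium iodide, then fluorescein diacetate (100 ng/mL), each 10 min at 28 °C in the dark. Cells spun at 400 g, washed in PBS, analysed by flow cytometry. % viability versus control; IC50 by linear regression.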

[20] = test system: Trypanosoma cruzi; assay: Antitrypanosomal activity against Trypanosoma cruzi (IRHOD/CO/2008/SN3) infected in BALB/c mouse assessed as reduction in parasite specific antibodies level at 1 mg/kg/day, ip treated from day 5 to day 10 post-infection measured from day 30 to day 120 post-infection by ELISA; format: functional, organism-based
How it was run: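 Female BALB/c mice (6–8 weeks, 20–25 g, groups of three) infected ip with 1 × 10⁵ metacyclic forms. Dosed 1 mg/kg/day ip on days 5–10 post-infection; infected untreated controls included. ELISA on blood diluted 1:50 in PBS, using excreted Fe-SOD antigen from epimastigotes, at days 30 and 120. Read-out is ΔA490 (day 120 minus day 30).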

[21] = test system: Trypanosoma cruzi; assay: Antitrypanosomal activity against Trypanosoma cruzi (IRHOD/CO/2008/SN3) infected in BALB/c mouse assessed as reduction in parasitemia at 1 mg/kg/day, ip treated from day 5 to day 10 post-infection measured on day 30 post-infection relative to control; format: functional; set-up: scale not given: the % may be the effect or the level left; settings: route intraperitoneal; how it was run: as §3
[22] = test system: Trypanosoma cruzi; assay: Antitrypanosomal activity against Trypanosoma cruzi (IRHOD/CO/2008/SN3) epimastigotes assessed as presence of little electron-dense cytoplasm at IC25 after 96 hrs by transmission electron microscopic analysis; format: functional, organism-based
[23] = test system: Trypanosoma cruzi; assay: Antitrypanosomal activity against Trypanosoma cruzi (IRHOD/CO/2008/SN3) epimastigotes after 72 hrs by Neubauer chamber counting analysis; format: functional, organism-based
How it was run: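 SN3 epimastigotes grown in MTL medium with 10% inactivated FBS at 28 °C. Compounds dissolved in DMSO (0.01% final) and added at 100, 50, 25, 10 and 1. Parasites counted at 72 h in a Neubauer haemocytometer. IC50 from linear regression of Kc values; averages of four experiments.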

[24] = test system: Trypanosoma cruzi; assay: Antitrypanosomal activity against Trypanosoma cruzi (IRHOD/CO/2008/SN3) infected in African green monkey Vero cells assessed as reduction in infection rate at IC25 treated for 12 hrs followed by compound-washout measured after 10 days by microscopic analysis relative to control; format: functional; how it was run: as §2

Row | SMILES | pIC50 [7] | selectivity ratio [11] | selectivity ratio [13] | pIC50 [15] | selectivity ratio [17] | pIC50 [19] | pIC50 [23] | other results
1 | Cn1nc(OCc2ccccc2)c2cc([N+](=O)[O-])ccc21 | 4.92 | 16.1 | 11 | 4.85 | 13.7 | 3.71 | 4.75 | Activity [1]: 23%; inhibition (INH) [2]: 76%; Activity [3]: Active; Activity [4]: Non-toxic; Activity [5]: 19%; inhibition (INH) [6]: 80%; Activity [8]: Active; Activity [9]: Active; Activity [10]: Active; Activity [12]: 35%; Activity [14]: inactive; Activity [16]: 11%; Activity [18]: Active; Activity [20]: Active; Activity [21]: 33%; Activity [22]: Active; inhibition (INH) [24]: 82%
2 | COc1nn(CCOCCN(C)CCOCCn2nc(OC)c3cc([N+](=O)[O-])ccc32)c2ccc([N+](=O)[O-])cc12 | 4.69 | 6.3 | 4.1 | 4.55 | 4.6 | 3.89 | 4.61 | –
3 | COc1nn(CCOCCN)c2ccc([N+](=O)[O-])cc12 | 4.68 | 4.2 | 3.2 | 4.58 | 3.3 | 4.06 | 4.56 | –
4 | COc1nn(CCOCCNCCOCCn2nc(OC)c3cc([N+](=O)[O-])ccc32)c2ccc([N+](=O)[O-])cc12 | 4.58 | 0.6 | 0.5 | 4.59 | 0.6 | 4.77 | 4.51 | –
5 | CNCCOCCn1nc(OC)c2cc([N+](=O)[O-])ccc21 | 4.69 | 4.3 | 3.3 | 4.63 | 3.7 | 4.06 | 4.57 | –
6 | COc1nn(C)c2ccc([N+](=O)[O-])cc12 | 4.61 | 7.4 | 7.4 | 4.49 | 5.6 | 3.74 | 4.61 | –
7 | CNCCOCCn1nc(OCc2ccccc2)c2cc([N+](=O)[O-])ccc21 | 4.84 | 14.7 | 11.2 | 4.78 | 12.9 | 3.67 | 4.72 | Activity [1]: 17%; inhibition (INH) [2]: 63%; Activity [3]: Active; Activity [4]: Non-toxic; Activity [5]: inactive; inhibition (INH) [6]: 75%; Activity [8]: Active; Activity [9]: Active; Activity [10]: Active; Activity [12]: 13%; Activity [14]: inactive; Activity [16]: inactive; Activity [18]: Active; Activity [20]: Active; Activity [21]: 39%; Activity [22]: Active; inhibition (INH) [24]: 78%
8 | CN(CCOCCn1nc(OCc2ccccc2)c2cc([N+](=O)[O-])ccc21)CCOCCn1nc(OCc2ccccc2)c2cc([N+](=O)[O-])ccc21 | 4.78 | 7.8 | 4.8 | 4.78 | 7.8 | 3.89 | 4.58 | –
